Source: ChEMBL document CHEMBL3244412, “Benzopyrones. 14. Synthesis and antiallergic properties of some N-tetrazolylcarboxamides and related compounds” (1978)
In brackets after ≈: the same amount, converted by molar mass.

What was measured:
[1] = Antianaphylactic activity in rat mast cells assessed as inhibition of DNP-ovalbumin-induced histamine release after 15 mins by superfusion assay; assay type: functional; settings: Mast cell, 0.25 h, read-out: ED50 (the source's name)
Method in brief: (§1)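 Peritoneal and pleural cells from male albino rats were washed, sensitized with 1:10 rat reaginic anti-DNP-ovalbumin serum for 2 h at 37 °C, and resuspended at 1.2-1.7 × 10⁵ mast cells/mL. Compound and DNP-ovalbumin were added together and incubated for 15 min at 37 °C. Supernatant (free) and lysed-cell (residual) histamine were assayed by guinea pig ileum superfusion bioassay. Inhibition of net histamine release was used to derive EC50 from dose ranging against the reference compound.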

[2] = Antianaphylactic activity in rat mast cells assessed as inhibition of DNP-ovalbumin-induced histamine release after 15 mins by superfusion assay relative to 4-oxo-N-(5-tetrazolyl)-4H-l-benzopyran-2-carboxamide; assay type: functional, Mast cell; method in brief: as §1
[3] = tested on: Rattus norvegicus; test: Antiallergic activity in rat assessed as inhibition of DNP-ovalbumin-induced passive cutaneous anaphylaxis at 5 mg/kg, iv after 30 mins relative to control; assay type: functional; settings: 0.5 h
Method in brief: (§2)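 Female albino rats (groups of four) were shaved and sensitized by dorsal intradermal injection of 0.1 mL diluted rat reaginic anti-DNP-ovalbumin serum, raised with Bordetella pertussis adjuvant. After 48 h they were challenged iv with 2 mg DNP-ovalbumin in 0.5 mL 1% Evans blue/saline, with the compound given iv in aqueous solution at the same time. After 30 min, skin weals were scored visually on a 5-point scale; % inhibition was taken versus vehicle controls.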

[4] = tested on: Rattus norvegicus; test: Antiallergic activity in rat assessed as inhibition of DNP-ovalbumin-induced passive cutaneous anaphylaxis at 1 mg/kg, iv after 30 mins relative to control; assay type: functional; settings: Rattus norvegicus, iv, 0.5 h; method in brief: as §2
[5] = organism: Homo sapiens; test: Antianaphylactic activity in human lung fragments assessed as inhibition of sheep anti-human IgE-induced histamine release at 18 ug/ml treated 10 mins prior to sheep anti-human IgE-challenge measured after 15 mins by superfusion assay relative to control; assay type: functional
Method in brief: (§3)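 Human lung fragments in Tyrode's solution were incubated with the compound for 10 min, then challenged with sheep anti-human IgE and centrifuged for 15 min after challenge. Free and residual histamine were measured by superfusion bioassay on atropine-treated guinea pig ileum. % release and % inhibition were calculated from net release. Values are means of three experiments, each in duplicate.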

[6] = organism: Homo sapiens; test: Antianaphylactic activity in human lung fragments assessed as inhibition of sheep anti-human IgE-induced histamine release at 180 ug/ml treated 10 mins prior to sheep anti-human IgE-challenge measured after 15 mins by superfusion assay relative to control; assay type: functional; method in brief: as §3
[7] = organism: Homo sapiens; test: Antianaphylactic activity in human lung fragments assessed as inhibition of sheep anti-human IgE-induced histamine release treated 10 mins prior to sheep anti-human IgE-challenge measured after 15 mins by superfusion assay; assay type: functional; method in brief: as §3
[8] = tested on: Rattus norvegicus; test: Antiallergic activity in iv dosed rat assessed as inhibition of DNP-ovalbumin-induced passive cutaneous anaphylaxis after 30 mins; assay type: functional; settings: 0.5 h; method in brief: as §2
[9] = tested on: Rattus norvegicus; test: Antiallergic activity in po dosed rat assessed as inhibition of DNP-ovalbumin-induced passive cutaneous anaphylaxis administered 10 mins prior to DNP-ovalbumin-challenge; assay type: functional
Method in brief: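 This rat passive cutaneous anaphylaxis model used reaginic anti-DNP-ovalbumin serum given intradermally, iv DNP-ovalbumin with Evans blue 48 h later, and weal scoring. Rats were starved overnight and dosed orally with the compound in aqueous solution 10 min before iv antigen challenge. ED50 was calculated with 95% confidence limits, assuming a log-linear dose response.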

[10] = organism: Homo sapiens; test: Antianaphylactic activity in human lung fragments assessed as inhibition of sheep anti-human IgE-induced histamine release at 0.18 ug/ml treated 10 mins prior to sheep anti-human IgE-challenge measured after 15 mins by superfusion assay relative to control; assay type: functional; method in brief: as §3
[11] = organism: Homo sapiens; test: Antianaphylactic activity in human lung fragments assessed as inhibition of sheep anti-human IgE-induced histamine release at 1.8 ug/ml treated 10 mins prior to sheep anti-human IgE-challenge measured after 15 mins by superfusion assay relative to control; assay type: functional; method in brief: as §3

Structure (SMILES) | EC50 [1] [µg/mL] | fold change (potency relative to reference compound) [2] | inhibition in vivo at 1 mg/kg [4] [%] | other results
O=c1c(-n2nn[nH]c2=O)coc2ccccc12 | 5 (≈ 21.7 µM) | 0.01 | – | inhibition in vivo at 5 mg/kg [3]: 75%
O=C(/C=C/c1coc2ccccc2c1=O)Nc1nnn[nH]1 | 6 (≈ 21.2 µM) | <0.005 | 65 | –
O=C(O)c1coc2ccccc2c1=O | > 18 | <0.005 | 20 | –
O=C(O)CCCCCNC(=O)c1cc(=O)c2ccccc2o1 | > 18 | <0.005 | 0 | –
O=C(Cc1nnn[nH]1)Nc1coc2ccccc2c1=O | > 18 | <0.005 | – | inhibition in vivo at 5 mg/kg [3]: 0%
Cc1ccc2oc(C(=O)O)c(-c3ccccc3)c(=O)c2c1 | > 18 | <0.005 | 0 | –
O=C(O)c1ccc2occc(=O)c2c1 | > 18 | <0.005 | 0 | –
NCCCO.O=C(Nc1nnn[nH]1)c1oc2ccccc2c(=O)c1NCCCO | 0.024 | 0.67 | 100 | –
O=C([O-])c1cc(=O)c2c(OCC(O)COc3cccc4oc(C(=O)[O-])cc(=O)c34)cccc2o1.[Na+].[Na+] [CROMOLYN SODIUM] | 2.55 | 0.02 | 40 | –
CN1CCN(C(=O)c2coc3ccccc3c2=O)CC1.Cl | 14 | 0.007 | 20 | –
CN1CCN(C(=O)/C=C/c2coc3ccccc3c2=O)CC1 | > 18 | <0.005 | 0 | –
O=C(Nc1nnn[nH]1)c1oc2ccccc2c(=O)c1N1CCOCC1 | > 18 | <0.005 | 10 | –
O=C(O)CNC(=O)c1ccc2oc(C(=O)NCC(=O)O)cc(=O)c2c1 | > 18 | <0.005 | 10 | –

Second part, led by results:

EC50 [1] [µg/mL] | Structure (SMILES) | fold change (potency relative to reference compound) [2] | inhibition in vivo at 1 mg/kg [4] [%] | other results
0.1 (≈ 0.307 µM) | O=C(Nc1nnn[nH]1)c1cc(=O)c2cc(-c3nnn[nH]3)ccc2o1 | 0.85 | 70 | –
0.08 (≈ 0.311 µM) | O=C(Nc1nnn[nH]1)c1cc(=O)c2ccccc2o1 | 1 | 100 | inhibition [5]: 43.3%; inhibition [6]: 61.6%; inhibition [7]: Dose-dependent effect; ED50 [8]: 0.037 mg/kg; ED50 [9]: 21 mg/kg; inhibition [10]: 5%; inhibition [11]: 46.4%
0.58 (≈ 2.14 µM) | Cc1ccc2c(=O)cc(C(=O)Nc3nnn[nH]3)oc2c1 | 0.19 | 75 | –
0.085 (≈ 0.269 µM) | O=C(Nc1nnn[nH]1)c1oc2ccccc2c(=O)c1NCCO | 0.18 | 100 | –
0.048 (≈ 0.167 µM) | COc1ccc2c(=O)cc(C(=O)Nc3nnn[nH]3)oc2c1 | 1.8 | 75 | –
0.055 (≈ 0.169 µM) | O=C(Nc1nnn[nH]1)c1ccc2oc(-c3nnn[nH]3)cc(=O)c2c1 | 1 | 70 | –
5 (≈ 19.5 µM) | O=C(Nc1nc[nH]n1)c1cc(=O)c2ccccc2o1 | 0.002 | 0 | –
8 (≈ 23 µM) | Cc1ccc2oc(C(=O)Nc3nnn[nH]3)c(-c3ccccc3)c(=O)c2c1 | 0.005 | 50 | –
0.7 (≈ 2.72 µM) | O=C(Nc1nnn[nH]1)c1ccc2occc(=O)c2c1 | 0.08 | 35 | –
5.5 (≈ 18.2 µM) | O=C(Nc1nnn[nH]1)c1cc(=O)c2cc([N+](=O)[O-])ccc2o1 | 0.01 | 15 | –
2.3 (≈ 8.15 µM) | N#Cc1ccc2oc(C(=O)Nc3nnn[nH]3)cc(=O)c2c1 | 0.03 | 100 | –
> 18 | CN(C(=O)c1cc(=O)c2ccccc2o1)c1nnn[nH]1 | <0.005 | 0 | –
0.033 (≈ 0.128 µM) | O=C(Nc1nnn[nH]1)c1coc2ccccc2c1=O | 0.48 | 65 | –
